Columns and labels:
[1] = test system: HT-29; assay: Cytotoxicity against human HT-29 cells after 48 hrs by MTT assay; type: functional, cell-based; conditions: HT-29, 48 h
Summary of the method: (§1)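 Cells seeded at 5 × 10⁴ cells/mL and allowed to settle 2 h (K562) or overnight (HepG2, HT-29). Compound in DMSO added, then 48 h further culture. Viability read by MTT with a microplate reader, normalized to DMSO-treated controls set as 100%. IC₅₀ obtained by nonlinear regression; each compound measured three times.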

[2] = test system: HepG2; assay: Cytotoxicity against human HepG2 cells after 48 hrs by MTT assay; type: functional, cell-based; conditions: HepG2, 48 h; summary of the method: as §1
[3] = test system: K562; assay: Cytotoxicity against human K562 cells after 48 hrs by MTT assay; type: functional, cell-based; conditions: K562, 48 h; summary of the method: as §1
[4] = test system: K562; assay: Induction of apoptosis in human K562 cells at 30 nM after 12 hrs using annexin V-FITC and propidium iodide staining by flow cytometric analysis relative to control; type: functional
Summary of the method: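 K562 cells cultured without or with 30 nM compound for 12 h. 1 × 10⁶ cells resuspended in binding buffer containing annexin V-FITC and propidium iodide and incubated 15 min. Further binding buffer added, then cells analysed by flow cytometry for phosphatidylserine exposure.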

| Compound | IC50 [1] | IC50 [2] | IC50 [3] | Activity [4] |
| --- | --- | --- | --- | --- |
| O=C1Nc2ccc(Br)cc2C1=O | > 10000 nM | > 10000 nM | > 10000 nM | – |
| Cc1ccc2c(c1)C(=O)C(=O)N2 | > 10000 nM | > 10000 nM | > 10000 nM | – |
| CCCCc1ccc2c(c1)C(=O)C(=O)N2 | > 10000 nM | > 10000 nM | > 10000 nM | – |
| COC(=O)/C=C/c1ccc2c(c1)C(=O)C(=O)N2 | 270 nM | 370 nM | 220 nM | – |
| COC(=O)/C=C/c1ccc2c(c1)C(=O)C(=O)N2C | 300 nM | 530 nM | 340 nM | – |
| CCN1C(=O)C(=O)c2cc(/C=C/C(=O)OC)ccc21 | 210 nM | 400 nM | 170 nM | – |
| COC(=O)/C=C/c1ccc2c(c1)C(=O)C(=O)N2Cc1ccccc1 | 70 nM | 40 nM | 40 nM | – |
| COC(=O)/C=C/c1ccc2c(c1)C(=O)C(=O)N2Cc1ccc(F)cc1 | 60 nM | 40 nM | 30 nM | – |
| COC(=O)/C=C/c1ccc2c(c1)C(=O)C(=O)N2Cc1ccc(C#N)cc1 | 50 nM | 50 nM | 30 nM | – |
| COC(=O)/C=C/c1ccc2c(c1)C(=O)C(=O)N2Cc1ccc(C(F)(F)F)cc1 | 40 nM | 70 nM | 40 nM | – |
| COC(=O)/C=C/c1ccc2c(c1)C(=O)C(=O)N2Cc1ccc(C)cc1 | 30 nM | 40 nM | 40 nM | – |
| COC(=O)/C=C/c1ccc2c(c1)C(=O)C(=O)N2Cc1ccc(OC)cc1 | 30 nM | 30 nM | 3 nM | 37.2% |
| COC(=O)/C=C/c1ccc2c(c1)C(=O)C(=O)N2Cc1ccc(Cl)cc1 | 60 nM | 40 nM | 30 nM | – |
| COC(=O)/C=C/c1ccc2c(c1)C(=O)C(=O)N2Cc1ccc(Cl)c(Cl)c1 | 210 nM | 160 nM | 60 nM | – |
| COC(=O)/C=C/c1ccc2c(c1)C(=O)C(=O)N2Cc1ccc(Br)cc1 | 30 nM | 40 nM | 6 nM | 32.2% |
| COC(=O)/C=C/c1ccc2c(c1)C(=O)C(=O)N2Cc1cccc(Br)c1 | 240 nM | 170 nM | 30 nM | – |
| COC(=O)/C=C/c1ccc2c(c1)C(=O)C(=O)N2Cc1ccccc1Br | 240 nM | 260 nM | 70 nM | – |
| COC(=O)/C=C/c1ccc2c(c1)C(=O)C(=O)N2Cc1ccc2ccccc2c1 | 100 nM | 90 nM | 40 nM | – |
| COC(=O)/C=C/c1ccc2c(c1)C(=O)C(=O)N2CCOc1ccccc1 | 200 nM | 210 nM | 60 nM | – |
| COC(=O)/C=C/c1ccc2c(c1)C(=O)C(=O)N2Cc1cc(C)cc(C)c1 | 70 nM | 150 nM | 40 nM | – |
| COC(=O)/C=C/c1cccc2c1C(=O)C(=O)N2Cc1ccc(OC)cc1 | 3120 nM | 5490 nM | 350 nM | – |
| COC(=O)/C=C/c1ccc2c(c1)N(Cc1ccc(OC)cc1)C(=O)C2=O | > 10000 nM | > 10000 nM | 4860 nM | – |
| COC(=O)/C=C/c1cccc2c1N(Cc1ccc(OC)cc1)C(=O)C2=O | > 10000 nM | > 10000 nM | 4130 nM | – |
| CCOC(=O)/C=C/c1ccc2c(c1)C(=O)C(=O)N2Cc1ccc(OC)cc1 | 60 nM | 90 nM | 10 nM | – |
| CCOC(=O)/C=C/c1ccc2c(c1)C(=O)C(=O)N2Cc1ccc(Br)cc1 | 50 nM | 290 nM | 30 nM | – |
| CCCCOC(=O)/C=C/c1ccc2c(c1)C(=O)C(=O)N2Cc1ccc(OC)cc1 | 420 nM | 630 nM | 40 nM | – |

| Compound | IC50 [1] | IC50 [2] | IC50 [3] | Activity [4] |
| --- | --- | --- | --- | --- |
| CCCCOC(=O)/C=C/c1ccc2c(c1)C(=O)C(=O)N2Cc1ccc(Br)cc1 | 600 nM | 650 nM | 150 nM | – |
| COc1ccc(CN2C(=O)C(=O)c3cc(/C=C/C(=O)OC(C)(C)C)ccc32)cc1 | 480 nM | 620 nM | 50 nM | – |
| CC(C)(C)OC(=O)/C=C/c1ccc2c(c1)C(=O)C(=O)N2Cc1ccc(Br)cc1 | 730 nM | 2050 nM | 290 nM | – |
| COc1ccc(CN2C(=O)C(=O)c3cc(/C=C/C(=O)OCCO)ccc32)cc1 | 550 nM | 860 nM | 40 nM | – |
| O=C(/C=C/c1ccc2c(c1)C(=O)C(=O)N2Cc1ccc(Br)cc1)OCCO | 680 nM | 3660 nM | 50 nM | – |
| COc1ccc(CN2C(=O)C(=O)c3cc(/C=C/C(=O)O)ccc32)cc1 | > 10000 nM | > 10000 nM | > 10000 nM | – |
| COc1ccc(CN2C(=O)C(=O)c3cc(/C=C/C(N)=O)ccc32)cc1 | 560 nM | 890 nM | 200 nM | – |
| NC(=O)/C=C/c1ccc2c(c1)C(=O)C(=O)N2Cc1ccc(Br)cc1 | 550 nM | > 10000 nM | 300 nM | – |
| COc1ccc(CN2C(=O)C(=O)c3cc(/C=C/C(=O)N4CCOCC4)ccc32)cc1 | 4240 nM | 7380 nM | 720 nM | – |
| O=C1C(=O)N(Cc2ccc(Br)cc2)c2ccc(/C=C/C(=O)N3CCOCC3)cc21 | 4590 nM | 7790 nM | 1380 nM | – |
| COc1ccc(CN2C(=O)C(=O)c3cc(/C=C/C(=O)N4CCCC4)ccc32)cc1 | 5230 nM | 7810 nM | 460 nM | – |
| O=C1C(=O)N(Cc2ccc(Br)cc2)c2ccc(/C=C/C(=O)N3CCCC3)cc21 | 4420 nM | 6300 nM | 1710 nM | – |
| COC(=O)/C=C/c1ccc2c(c1)C(O)C(=O)N2Cc1ccc(OC)cc1 (stereo not given) | 320 nM | 380 nM | 30 nM | – |
| COC(=O)/C=C/c1ccc2c(c1)C(O)C(=O)N2Cc1ccc(Br)cc1 (stereo not given) | 660 nM | 670 nM | 260 nM | – |
| COC(=O)/C=C/c1ccc2c(c1)/C(=N/O)C(=O)N2Cc1ccc(OC)cc1 | 4940 nM | 3560 nM | 2110 nM | – |
| COC(=O)/C=C/c1ccc2c(c1)/C(=N/O)C(=O)N2Cc1ccc(Br)cc1 | 3640 nM | 9960 nM | 2920 nM | – |
| COC(=O)/C=C/c1ccc2c(c1)CC(=O)N2Cc1ccc(OC)cc1 | 3720 nM | 9170 nM | 990 nM | – |
| COC(=O)/C=C/c1ccc2c(c1)CC(=O)N2Cc1ccc(Br)cc1 | > 10000 nM | > 10000 nM | 3160 nM | – |
| COC(=O)/C=C/c1ccc2c(c1)C1(OCCO1)C(=O)N2Cc1ccc(OC)cc1 | > 10000 nM | > 10000 nM | 4890 nM | – |
| COC(=O)/C=C/c1ccc2c(c1)C1(OCCO1)C(=O)N2Cc1ccc(Br)cc1 | 5110 nM | 7470 nM | 2630 nM | – |
| O=C1Nc2ccc(Cl)cc2C1=O | > 10000 nM | > 10000 nM | > 10000 nM | – |
| O=C1Nc2ccc(F)cc2C1=O [5-FLUOROISATIN] | > 10000 nM | > 10000 nM | > 10000 nM | – |
| COc1ccc2c(c1)C(=O)C(=O)N2 [5-METHOXYISATIN] | > 10000 nM | > 10000 nM | > 10000 nM | – |
| CC[C@@]1(O)C(=O)OCc2c1cc1n(c2=O)Cc2cc3ccccc3nc2-1 [CAMPTOTHECIN] | 60 nM | 50 nM | 40 nM | – |
| O=C1Nc2ccccc2C1=O [ISATIN] | > 10000 nM | > 10000 nM | > 10000 nM | – |

— ChEMBL document CHEMBL3102854, “Design, synthesis and in vitro cytotoxicity evaluation of 5-(2-carboxyethenyl)isatin derivatives as anticancer agents” (Bioorg Med Chem Lett, 2014)
